Here are results for 14 compounds from ChEMBL document CHEMBL3046507, “Synthesis and herbicidal activities of novel 3-N-substituted amino-6-methyl-4-(3-trifluoromethylphenyl)pyridazine derivatives” (2008).

By inhibition is commonly meant the drop in the measured response relative to a control, in per cent.

Experiment [1] relates to Echinochloa crus-galli. Put plainly: Herbicidal activity against Echinochloa crus-galli (barnyard grass) assessed as inhibition of fresh plant weight at 750 g/ha using preemergence protocol measured after 24 days under green house conditions. To be noted: pre-emergence.
Experiment [2] has as its system Digitaria. The experiment is described as follows: Herbicidal activity against Digitaria adscendens assessed as inhibition of fresh plant weight at 750 g/ha using preemergence protocol measured after 24 days under green house conditions. To be noted: in Digitaria adscendens, pre-emergence.
In experiment [3] the test system is Echinochloa crus-galli. The experiment is described as follows: Herbicidal activity against Echinochloa crus-galli (barnyard grass) assessed as inhibition of fresh plant weight at 750 g/ha using postemergence protocol measured after 24 days under green house conditions. The conditions noted are these: post-emergence.
The test system of experiment [4] is Amaranthus retroflexus. The experiment is described as follows: Herbicidal activity against Amaranthus retroflexus assessed as inhibition of fresh plant weight at 750 g/ha using preemergence protocol measured after 24 days under green house conditions. The conditions noted are these: pre-emergence.
In experiment [5] the test system is Spirodela polyrhiza. The experiment is described as follows: Inhibition of chlorophyll in Spirodela polyrhiza fronds at 10 ug/mL using light intensity of 45 uE/m2/s measured after 7 days. Format: functional. The conditions noted are these: 168 h. The method in brief:
(§1)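 Giant duckweed assay. Compound in DMF dropped onto filter paper, solvent evaporated 15 min, paper placed in flask with 15 mL fresh medium and shaken >10 min. 10 fronds inoculated per flask and grown 7 days at 23-26 °C, 16 h light/8 h dark, ca. 45 µE m^-2 s^-1. DMF plus medium served as control. Chl extracted in 96% ethanol overnight at 4 °C; OD read at 665 and 649 nm; content expressed as percent of control.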

Experiment [6] concerns Brassica rapa subsp. oleifera. The experiment is described as follows: Herbicidal activity against Brassica rapa subsp. oleifera assessed as inhibition of fresh plant weight at 750 g/ha using postemergence protocol measured after 24 days under green house conditions. To be noted: post-emergence.
In experiment [7] the test system is Digitaria. The experiment is described as follows: Herbicidal activity against Digitaria adscendens assessed as inhibition of fresh plant weight at 750 g/ha using postemergence protocol measured after 24 days under green house conditions. The conditions noted are these: in Digitaria adscendens, post-emergence.
The subject of experiment [8] is Amaranthus retroflexus. Put plainly: Herbicidal activity against Amaranthus retroflexus assessed as inhibition of fresh plant weight at 750 g/ha using postemergence protocol measured after 24 days under green house conditions. The conditions noted are these: post-emergence.
Experiment [9] has as its system Spirodela polyrhiza. Put plainly: Inhibition of chlorophyll in Spirodela polyrhiza fronds at 1 ug/mL using light intensity of 45 uE/m2/s measured after 7 days. Format: functional. To be noted: 168 h. In short, it runs like this: as §1
Experiment [10] has as its system Brassica rapa subsp. oleifera. Put plainly: Herbicidal activity against Brassica rapa subsp. oleifera assessed as inhibition of fresh plant weight at 750 g/ha using preemergence protocol measured after 24 days under green house conditions. The conditions noted are these: pre-emergence.

As for `Cc1cc(-c2cccc(C(F)(F)F)c2)c(NCc2ccccc2Cl)nn1`, the inhibition at 750 g/ha in the experiment on Echinochloa crus-galli [1] worked out at 3%; with Digitaria [2], 1%; in the experiment on Echinochloa crus-galli [3], 26%; in the experiment with Amaranthus retroflexus [4], 36%; in experiment [6], 34%; in the experiment with Digitaria [7], 29%. In addition, the results for the inhibition at 750 g/ha (with Amaranthus retroflexus [8]; in [10]) were 33% and 0%, respectively. Also, the inhibition at 10 µg/mL in the experiment with Spirodela polyrhiza [5] was determined as 90%. For the same compound, in the experiment on Spirodela polyrhiza [9], the inhibition at 1 µg/mL was determined as 73%.

As for `Cc1cc(-c2cccc(C(F)(F)F)c2)c(NC(C)c2ccccc2)nn1` (stereo not given), the inhibition at 750 g/ha in the experiment with Echinochloa crus-galli [1] worked out at 10%; in the experiment with Digitaria [2], 12%; in the experiment on Echinochloa crus-galli [3] it was 43%; in the experiment on Amaranthus retroflexus [4], 10%; in experiment [6], 0%; in the experiment with Digitaria [7], 54%. Besides, the figures for the inhibition at 750 g/ha (in the experiment on Amaranthus retroflexus [8]; in experiment [10]) were 7% and 12%, respectively. The compound further registered an inhibition at 10 µg/mL in the experiment on Spirodela polyrhiza [5] of 63%. The compound also had an inhibition at 1 µg/mL in the experiment on Spirodela polyrhiza [9] of 31%.

In the case of `Cc1cc(-c2cccc(C(F)(F)F)c2)c(NC(C)c2ccc(F)cc2)nn1` (stereo not given), the inhibition at 750 g/ha worked out at 14% in the experiment on Echinochloa crus-galli [1]; 28% with Digitaria [2]; 0% in the experiment with Echinochloa crus-galli [3]; 1% with Amaranthus retroflexus [4]; 0% in [6]; 57% in the experiment with Digitaria [7]. The inhibition at 750 g/ha with Amaranthus retroflexus [8] turned out to be 1%; in experiment [10], 13%. This compound also displayed an inhibition at 10 µg/mL with Spirodela polyrhiza [5] of 79%. In the experiment with Spirodela polyrhiza [9], this compound came in with an inhibition at 1 µg/mL of 47%.

Take `Cc1cc(-c2cccc(C(F)(F)F)c2)c(NC(C)c2ccc(Cl)cc2)nn1` (stereo not given): the inhibition at 750 g/ha worked out at 13% in the experiment on Echinochloa crus-galli [1]; 11% in the experiment with Digitaria [2]; 27% in the experiment with Echinochloa crus-galli [3]; 16% in the experiment with Amaranthus retroflexus [4]; 8% in experiment [6]; 67% in the experiment on Digitaria [7]. Also, the inhibition at 750 g/ha in the experiment on Amaranthus retroflexus [8] is 17%; in experiment [10] it was 2%. The compound also came in with an inhibition at 10 µg/mL in the experiment with Spirodela polyrhiza [5] of 23%. Further, in the experiment with Spirodela polyrhiza [9], the inhibition at 1 µg/mL was found to be 15%.

As for `Cc1cc(-c2cccc(C(F)(F)F)c2)c(NCCc2ccccc2)nn1`, the inhibition at 750 g/ha is 4% in the experiment on Echinochloa crus-galli [1]; 27% in the experiment on Digitaria [2]; 13% in the experiment with Echinochloa crus-galli [3]; 16% with Amaranthus retroflexus [4]; 45% in experiment [6]; 11% in the experiment on Digitaria [7]. The inhibition at 750 g/ha with Amaranthus retroflexus [8] came out at 30%; in [10] it was 0%. In the experiment on Spirodela polyrhiza [5], this compound came in with an inhibition at 10 µg/mL of 100%. 1 µg/mL produced 100% inhibition with Spirodela polyrhiza [9].

Turning to `Cc1cc(-c2cccc(C(F)(F)F)c2)c(Nc2ccccc2C)nn1`, the inhibition at 750 g/ha came out at 0% in the experiment with Echinochloa crus-galli [1]; 11% in the experiment on Digitaria [2]; 10% in the experiment with Echinochloa crus-galli [3]; 0% with Amaranthus retroflexus [4]; 86% in experiment [6]; 1% in the experiment on Digitaria [7]. The inhibition at 750 g/ha turned out to be 38% in the experiment on Amaranthus retroflexus [8] and 7% in experiment [10]. Besides, 10 µg/mL produced 83% inhibition in the experiment on Spirodela polyrhiza [5]. The compound further yielded an inhibition at 1 µg/mL with Spirodela polyrhiza [9] of 65%.

Take `Cc1ccc(Nc2nnc(C)cc2-c2cccc(C(F)(F)F)c2)c(C)c1`: the inhibition at 750 g/ha was 0% in the experiment on Echinochloa crus-galli [1]; 7% in the experiment on Digitaria [2]; 25% in the experiment with Echinochloa crus-galli [3]; 0% with Amaranthus retroflexus [4]; 22% in experiment [6]; 11% in the experiment on Digitaria [7]. Moreover, the inhibition at 750 g/ha with Amaranthus retroflexus [8] was found to be 0%; in [10], 10%. This compound displayed an inhibition at 10 µg/mL with Spirodela polyrhiza [5] of 72%. Also, in the experiment on Spirodela polyrhiza [9], the inhibition at 1 µg/mL came to 69%.

For the compound `COc1ccccc1Nc1nnc(C)cc1-c1cccc(C(F)(F)F)c1`, the inhibition at 750 g/ha in the experiment with Echinochloa crus-galli [1] was determined as 0%; with Digitaria [2] it was 0%; with Echinochloa crus-galli [3], 11%; in the experiment on Amaranthus retroflexus [4], 4%; in experiment [6], 6%; with Digitaria [7], 0%. Also, the figures for the inhibition at 750 g/ha (in the experiment on Amaranthus retroflexus [8]; in [10]) were 30% and 9%, respectively. In addition, in the experiment on Spirodela polyrhiza [5], the inhibition at 10 µg/mL was 82%. Further, in the experiment with Spirodela polyrhiza [9], the inhibition at 1 µg/mL is 62%.

On to `COc1ccc(Nc2nnc(C)cc2-c2cccc(C(F)(F)F)c2)cc1`, for which the inhibition at 750 g/ha in the experiment with Echinochloa crus-galli [1] was 5%; in the experiment with Digitaria [2], 2%; in the experiment with Echinochloa crus-galli [3] it was 28%; with Amaranthus retroflexus [4] it was 55%; in [6], 44%; in the experiment on Digitaria [7], 89%. The inhibition at 750 g/ha in the experiment on Amaranthus retroflexus [8] amounted to 27%; in [10], 13%. Also, in the experiment on Spirodela polyrhiza [5], the inhibition at 10 µg/mL amounted to 100%. This compound also registered an inhibition at 1 µg/mL in the experiment with Spirodela polyrhiza [9] of 100%.

For `Cc1cc(-c2cccc(C(F)(F)F)c2)c(Nc2ccccc2Cl)nn1`, the inhibition at 750 g/ha was determined as 2% in the experiment with Echinochloa crus-galli [1]; 0% in the experiment with Digitaria [2]; 24% in the experiment on Echinochloa crus-galli [3]; 10% with Amaranthus retroflexus [4]; 93% in [6]; 19% in the experiment with Digitaria [7]. Besides, the inhibition at 750 g/ha came out at 41% in the experiment on Amaranthus retroflexus [8] and 9% in experiment [10]. In addition, at 10 µg/mL the inhibition with Spirodela polyrhiza [5] was 100%. This compound gave an inhibition at 1 µg/mL in the experiment on Spirodela polyrhiza [9] of 82%.

As for `Cc1cc(-c2cccc(C(F)(F)F)c2)c(Nc2cccc(Cl)c2)nn1`, the inhibition at 750 g/ha was 0% in the experiment with Echinochloa crus-galli [1]; 0% in the experiment on Digitaria [2]; 7% in the experiment with Echinochloa crus-galli [3]; 12% with Amaranthus retroflexus [4]; 63% in experiment [6]; 5% with Digitaria [7]. Moreover, the inhibition at 750 g/ha in the experiment with Amaranthus retroflexus [8] is 38%; in experiment [10], 3%. The same compound yielded an inhibition at 10 µg/mL in the experiment on Spirodela polyrhiza [5] of 100%. In the experiment on Spirodela polyrhiza [9], this compound yielded an inhibition at 1 µg/mL of 100%.

Turning to `Cc1cc(-c2cccc(C(F)(F)F)c2)c(Nc2cccc(Br)c2)nn1`, the inhibition at 750 g/ha in the experiment on Echinochloa crus-galli [1] was 0%; with Digitaria [2], 0%; in the experiment on Echinochloa crus-galli [3] it was 0%; in the experiment on Amaranthus retroflexus [4], 0%; in experiment [6] it was 17%; in the experiment on Digitaria [7], 0%. For the same compound, the inhibition at 750 g/ha with Amaranthus retroflexus [8] was 30%; in [10] it was 14%. At 10 µg/mL the inhibition in the experiment with Spirodela polyrhiza [5] was 100%. Also, the inhibition at 1 µg/mL in the experiment with Spirodela polyrhiza [9] came out at 100%.

Take `Cc1cc(-c2cccc(C(F)(F)F)c2)c(Nc2ccc(Br)cc2)nn1`: the inhibition at 750 g/ha was 15% in the experiment on Echinochloa crus-galli [1]; 14% in the experiment on Digitaria [2]; 13% in the experiment on Echinochloa crus-galli [3]; 54% in the experiment with Amaranthus retroflexus [4]; 36% in [6]; 26% in the experiment on Digitaria [7]. Besides, the figures for the inhibition at 750 g/ha (with Amaranthus retroflexus [8]; in [10]) were 45% and 26%, respectively. Further, in the experiment with Spirodela polyrhiza [5], at 10 µg/mL the inhibition was 63%. The same compound had an inhibition at 1 µg/mL with Spirodela polyrhiza [9] of 59%.

As to `Cc1cc(-c2cccc(C(F)(F)F)c2)c(Nc2ccc(OC(F)(F)F)cc2)nn1`, the inhibition at 750 g/ha in the experiment on Echinochloa crus-galli [1] is 0%; with Digitaria [2], 5%; with Echinochloa crus-galli [3], 21%; with Amaranthus retroflexus [4] it was 35%; in experiment [6], 50%; with Digitaria [7], 35%. The inhibition at 750 g/ha in the experiment on Amaranthus retroflexus [8] stood at 26%; in experiment [10], 0%. Moreover, the inhibition at 10 µg/mL in the experiment on Spirodela polyrhiza [5] was determined as 83%. The compound further registered an inhibition at 1 µg/mL in the experiment on Spirodela polyrhiza [9] of 65%.
